Converted amounts (≈) assume the structure as drawn.
Experiments:
[1] = tested on: MCF7; assay: Cytotoxicity against human MCF7 cells; assay type: functional; conditions: for EC50: Homo sapiens, MCF7, read-out: ED50 (the source's name)
[2] = tested on: HT-29; assay: Cytotoxicity against human HT-29 cells; assay type: functional
[3] = tested on: A549; assay: Cytotoxicity against human A549 cells; assay type: functional; conditions: for EC50: Homo sapiens, A549, read-out: ED50 (the source's name)
[4] = (§1) Toxicity in brine shrimp; assay type: organism-based; conditions: artemia, in vivo
Summary of the method: (§2)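 Lethality read-out in brine shrimp larvae (BST), used routinely to screen extracts, fractions and isolated compounds.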

[5] = tested on: Artemia; assay: as §1; assay type: organism-based; conditions: in vivo; summary of the method: as §2

**Q.** For `CCCCCCCCCC[C@H](O)[C@H]1CC[C@H]([C@H]2CC[C@H]([C@H](O)CCCCCCCCCCC3CC(CC(C)=O)C(=O)O3)O2)O1` (mixture of isomers), which EC50 [1] is on record?
**A.** Its EC50 is 12.2 µg/mL.

**Q.** What about the ED50 [2] of the same molecule?
**A.** Its ED50 is 1.19 ×10⁻⁶ ug/ml.

**Q.** And the EC50 [3]?
**A.** The EC50 was 0.00218 µg/mL.

**Q.** And the LC50 [4]?
**A.** The LC50 was 0.0054 µg/mL.

**Q.** With `COc1cccc2c1C(=O)c1c(O)c3c(c(O)c1C2=O)C[C@@](O)(C(=O)CO)C[C@@H]3O[C@H]1C[C@H](N)[C@H](O)[C@H](C)O1` [DOXORUBICIN] as the molecule, how does the EC50 [1] read?
**A.** Its EC50 is 0.00202 µg/mL (≈ 3.72 nM).

**Q.** And the ED50 [2]?
**A.** The ED50 was 3.32 ×10⁻⁴ ug/ml.

**Q.** And the ED50 [3]?
**A.** Its ED50 is 1.98 ×10⁻⁴ ug/ml.

**Q.** What does the source list for `CCCC(O)CCCCCC[C@H](O)[C@H]1CC[C@H]([C@H]2CC[C@H]([C@H](O)CCCCCCCCCCC3CC(CC(C)=O)C(=O)O3)O2)O1` (mixture of isomers)?
**A.** ED50 [1]: 7.63 ×10⁻⁴ ug/ml; ED50 [2]: 1.09 ×10⁻¹² ug/ml; ED50 [3]: 3.29 ×10⁻¹¹ ug/ml; LC50 [4]: 0.158 µg/mL

**Q.** Which EC50 [1] does the source give for `CCCCC(O)CCCCC[C@H](O)[C@H]1CC[C@H]([C@H]2CC[C@H]([C@H](O)CCCCCCCCCCC3CC(CC(C)=O)C(=O)O3)O2)O1` (mixture of isomers) here?
**A.** Its EC50 is 0.105 µg/mL.

**Q.** And the ED50 [2]?
**A.** Its ED50 is less than 1 ×10⁻¹² ug/ml.

**Q.** And the ED50 [3]?
**A.** Its ED50 is 1.66 ×10⁻⁹ ug/ml.

**Q.** What about the LC50 [5] of the same molecule?
**A.** The LC50 was 4.05 ×10⁻² ug/ml.

**Q.** Which EC50 [1] does the source give for `CCC(O)CCCCCCC[C@H](O)[C@H]1CC[C@H]([C@H]2CC[C@H]([C@H](O)CCCCCCCCCCC3CC(CC(C)=O)C(=O)O3)O2)O1` (mixture of isomers) here?
**A.** Its EC50 is 0.161 µg/mL.

**Q.** What about the ED50 [2] of the same molecule?
**A.** Its ED50 is less than 1 ×10⁻¹² ug/ml.

**Q.** And the EC50 [3]?
**A.** Its EC50 is 0.00125 µg/mL.

**Q.** And the LC50 [5]?
**A.** The LC50 was 4.67 ×10⁻² ug/ml.
